In ChEMBL document CHEMBL1155236, “Identification of biphenyl-based hybrid molecules able to decrease the intracellular level of Bcl-2 protein in Bcl-2 overexpressing leukemia cells” (J Med Chem, 2009):
Values belong to the compound of their own block, whether it stands above or below them. Calls of active or inactive are those of the source. The calls are words filed in the database; no cut-off is given here.

Tests used:
[1] = test system: HL-60; assay: Antiproliferative activity against human HL60 cells after 48 hrs by trypan blue method; format: functional, cell-based; details: HL-60, 48 h
Outline: (§1)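 Growth inhibition read by counting cells with an automatic cell counter after 48 h of compound exposure. IC50 is the concentration inhibiting 50% of cell growth.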

[2] = test system: K562; assay: Antiproliferative activity against human K562 cells after 48 hrs by trypan blue method; format: functional, cell-based; details: K562, 48 h; outline: as §1
[3] = test system: HL-60; assay: Induction of apoptosis in human HL60 cells assessed as morphological changes after 48 hrs by annexin V assay; format: functional, cell-based; details: HL-60, 48 h
Outline: (§2)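 HL60 or K562 cells treated for 48 h. Apoptosis scored by morphological assay and annexin V test. AC50 is the concentration inducing apoptosis in 50% of cells.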

[4] = test system: K562; assay: Induction of apoptosis in human K562 cells assessed as morphological changes after 48 hrs by annexin V assay; format: functional, cell-based; details: K562, 48 h; outline: as §2
[5] = test system: K562; assay: Cell cycle arrest in human K562 cells by accumulation at G1 phase at 30 uM after 24 hrs using propidium iodide staining by FACS; format: functional
Outline: (§3)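 K562 cells treated for 24, 48 or 72 h. Cells stained with propidium iodide and cell-cycle phase distribution analysed by flow cytometry against untreated cells. The sub-G0–G1 peak was taken as apoptotic.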

[6] = test system: K562; assay: Cell cycle arrest in human K562 cells by accumulation at S phase at 30 uM after 24 hrs using propidium iodide staining by FACS; format: functional; outline: as §3
[7] = test system: K562; assay: Cell cycle arrest in human K562 cells by accumulation at G2/M phase at 30 uM after 24 hrs using propidium iodide staining by FACS; format: functional; outline: as §3
[8] = test system: K562; assay: Cell cycle arrest in human K562 cells by accumulation at sub-G1 (apoptotic) phase at 30 uM after 24 hrs using propidium iodide staining by FACS; format: functional; outline: as §3
[9] = test system: K562; assay: Cell cycle arrest in human K562 cells by accumulation at G1 phase at 30 uM after 48 hrs using propidium iodide staining by FACS; format: functional; outline: as §3
[10] = test system: K562; assay: Cell cycle arrest in human K562 cells by accumulation at S phase at 30 uM after 48 hrs using propidium iodide staining by FACS; format: functional; outline: as §3
[11] = test system: K562; assay: Cell cycle arrest in human K562 cells by accumulation at G2/M phase at 30 uM after 48 hrs using propidium iodide staining by FACS; format: functional; outline: as §3
[12] = test system: K562; assay: Cell cycle arrest in human K562 cells by accumulation at sub-G1 (apoptotic) phase at 30 uM after 48 hrs using propidium iodide staining by FACS; format: functional; outline: as §3
[13] = test system: K562; assay: Cell cycle arrest in human K562 cells by accumulation at G1 phase at 30 uM after 72 hrs using propidium iodide staining by FACS; format: functional; outline: as §3
[14] = test system: K562; assay: Cell cycle arrest in human K562 cells by accumulation at S phase at 30 uM after 72 hrs using propidium iodide staining by FACS; format: functional; outline: as §3
[15] = test system: K562; assay: Cell cycle arrest in human K562 cells by accumulation at G2/M phase at 30 uM after 72 hrs using propidium iodide staining by FACS; format: functional; outline: as §3
[16] = test system: K562; assay: Cell cycle arrest in human K562 cells by accumulation at sub-G1 (apoptotic) phase at 30 uM after 72 hrs using propidium iodide staining by FACS; format: functional; outline: as §3
[17] = test system: K562; assay: Induction of apoptosis in human K562 cells assessed as decrease in Bcl-2 expression at 30 uM after 24 hrs by flow cytometry; format: functional; set-up: scale not given: the % may be the effect or the level left
Outline: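 K562 cells cultured 24 h with compound at 30 μM or without (control). Intracellular Bcl-2 read by flow cytometry after staining with FITC-conjugated anti-Bcl-2 monoclonal antibody. Treated histograms compared with control histograms.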

[18] = test system: HL-60; assay: Induction of apoptosis in human HL60 cells assessed as induction of cell differentiation marker CD61 expression at 10 uM after 120 hrs by flow cytometry; format: functional, cell-based
Outline: (§4)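 HL60 or K562 cells exposed to 10 μM compound or no compound (control) for 120 h (5 days). Surface CD11c and CD61 read by flow cytometry with PE- or FITC-conjugated monoclonal antibodies. Treated cells compared with untreated cells.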

[19] = test system: HL-60; assay: Induction of apoptosis in human HL60 cells assessed as induction of cell differentiation marker CD11c expression at 10 uM after 120 hrs by flow cytometry; format: functional, cell-based; outline: as §4
[20] = test system: K562; assay: Induction of apoptosis in human K562 cells assessed as induction of cell differentiation marker CD61 expression at 10 uM after 120 hrs by flow cytometry; format: functional, cell-based; outline: as §4
[21] = test system: K562; assay: Induction of apoptosis in human K562 cells assessed as induction of cell differentiation marker CD11c expression at 10 uM after 120 hrs by flow cytometry; format: functional, cell-based; outline: as §4
[22] = Cytotoxicity against human lymphocytes after 48 hrs by trypan blue method; format: cell-based; details: Lymphocyte; outline: as §1
[23] = test system: K562; assay: Cell cycle arrest in human K562 cells by accumulation at G1 phase at 130 uM after 24 hrs using propidium iodide staining by FACS; format: functional; outline: as §3
[24] = test system: K562; assay: Cell cycle arrest in human K562 cells by accumulation at S phase at 130 uM after 24 hrs using propidium iodide staining by FACS; format: functional; outline: as §3
[25] = test system: K562; assay: Cell cycle arrest in human K562 cells by accumulation at G2/M phase at 130 uM after 24 hrs using propidium iodide staining by FACS; format: functional; outline: as §3
[26] = test system: K562; assay: Cell cycle arrest in human K562 cells by accumulation at A phase at 130 uM after 24 hrs using propidium iodide staining by FACS; format: functional; outline: as §3
[27] = test system: K562; assay: Cell cycle arrest in human K562 cells by accumulation at G1 phase at 130 uM after 48 hrs using propidium iodide staining by FACS; format: functional; outline: as §3
[28] = test system: K562; assay: Cell cycle arrest in human K562 cells by accumulation at S phase at 130 uM after 48 hrs using propidium iodide staining by FACS; format: functional; outline: as §3
[29] = test system: K562; assay: Cell cycle arrest in human K562 cells by accumulation at G2/M phase at 130 uM after 48 hrs using propidium iodide staining by FACS; format: functional; outline: as §3
[30] = test system: K562; assay: Cell cycle arrest in human K562 cells by accumulation at A phase at 130 uM after 48 hrs using propidium iodide staining by FACS; format: functional; outline: as §3
[31] = test system: K562; assay: Cell cycle arrest in human K562 cells by accumulation at G1 phase at 130 uM after 72 hrs using propidium iodide staining by FACS; format: functional; outline: as §3
[32] = test system: K562; assay: Cell cycle arrest in human K562 cells by accumulation at S phase at 130 uM after 72 hrs using propidium iodide staining by FACS; format: functional; outline: as §3
[33] = test system: K562; assay: Cell cycle arrest in human K562 cells by accumulation at G2/M phase at 130 uM after 72 hrs using propidium iodide staining by FACS; format: functional; outline: as §3
[34] = test system: K562; assay: Cell cycle arrest in human K562 cells by accumulation at A phase at 130 uM after 72 hrs using propidium iodide staining by FACS; format: functional; outline: as §3

Compound: Oc1ccc(-c2cc(O)cc(O)c2)cc1
- IC50 [1]: > 80 µM
- IC50 [2]: > 80 µM
- AC50 [3]: > 80 µM
- AC50 ([4]; read-out: AC50): > 80 µM

Compound: OCc1ccc(-c2cc(O)cc(O)c2)cc1
- IC50 [1]: > 80 µM
- IC50 [2]: > 80 µM
- AC50 ([3]; read-out: AC50): > 80 µM
- AC50 ([4]; read-out: AC50): > 80 µM

Compound: CC1(C)OC(=O)C2(C(=O)O1)[C@@H](c1ccc(-c3ccc(CO)cc3)cc1)CC(=O)C[C@H]2c1ccccc1
- IC50 [1]: 20 µM
- IC50 [2]: 38 µM

Compound: O=C1C[C@H](c2cnc[nH]2)C2(C(=O)c3ccccc3C2=O)[C@H](c2ccc(O)cc2)C1
- IC50 [1]: 86 µM
- IC50 [2]: 95 µM

Compound: CC1(C)OC(=O)C2(C(=O)O1)[C@@H](c1c[nH]c3ccccc13)CC(=O)C[C@H]2c1ccccc1
- IC50 [1]: 62 µM
- IC50 [2]: > 100 µM

Compound: O=C1C[C@H](c2ccccc2)C2(C(=O)c3ccccc3C2=O)[C@H](c2ccccc2)C1
- Activity [23]: 27%
- Activity [24]: 61%
- Activity [25]: 12%
- Activity [26]: 13%
- Activity [27]: 26%
- Activity [28]: 40%
- Activity [29]: 34%
- Activity [30]: 18%
- Activity [31]: 7%
- Activity [32]: 21%
- Activity [33]: 72%
- Activity [34]: 20%
- IC50 [1]: 20 µM
- IC50 [2]: 98 µM

Compound: O=C1C[C@H](c2ccc(O)cc2)C2(C(=O)c3ccccc3C2=O)[C@H](c2ccc(O)cc2)C1
- IC50 [1]: 28 µM
- IC50 [2]: 73 µM

Compound: COc1ccc(-c2ccc([C@H]3CC(=O)C[C@@H](c4ccccc4)C34C(=O)c3ccccc3C4=O)cc2)cc1
- IC50 [1]: > 100 µM
- IC50 [2]: > 100 µM

Compound: CC1(C)OC(=O)C2(C(=O)O1)[C@@H](c1ccc(O)cc1)CC(=O)C[C@H]2c1ccc(O)cc1
- IC50 [1]: 87 µM
- IC50 [2]: > 100 µM

Compound: O=C1C[C@H](c2ncc[nH]2)C2(C(=O)c3ccccc3C2=O)[C@H](c2ncc[nH]2)C1
- IC50 [1]: > 100 µM
- IC50 [2]: > 100 µM

The next compounds have a lower IC50 [2] than those just listed; values first:

- IC50 [1]: 23 µM
- IC50 [2]: 25 µM
Compound: O=C1C[C@H](c2ccc(O)cc2)C2(C(=O)c3ccccc3C2=O)[C@H](c2ccccc2)C1

- IC50 [1]: 16 µM
- IC50 [2]: 8 µM
Compound: CC1(C)OC(=O)C2(C(=O)O1)[C@@H](c1ccc(-c3ccc(-c4ccc(O)cc4)cc3)cc1)CC(=O)C[C@H]2c1ccccc1
- Activity [5]: 65%
- Activity [6]: 26%
- Activity [7]: 11%
- Activity [8]: 2%
- Activity [9]: 72%
- Activity [10]: 22%
- Activity [11]: 6%
- Activity [12]: 2%
- Activity [13]: 72%
- Activity [14]: 20%
- Activity [15]: 8%
- Activity [16]: 2%
- Activity [17]: 4.9%
- Activity [18]: Active
- Activity [19]: Active
- Activity [20]: inactive
- Activity [21]: inactive
- AC50 ([3]; read-out: AC50): 32 µM
- AC50 ([4]; read-out: AC50): > 100 µM
- IC50 ([22]; read-out: IC50): 185 µM

- IC50 [1]: 6 µM
- IC50 [2]: 14 µM
Compound: O=C1C[C@H](c2ccc(-c3ccc(CO)cc3)cc2)C2(C(=O)c3ccccc3C2=O)[C@H](c2ccccc2)C1
- Activity [5]: 47%
- Activity [6]: 34%
- Activity [7]: 19%
- Activity [8]: 4%
- Activity [9]: 48%
- Activity [10]: 30%
- Activity [11]: 22%
- Activity [12]: 6%
- Activity [13]: 48%
- Activity [14]: 32%
- Activity [15]: 20%
- Activity [16]: 11%
- Activity [17]: 4.3%
- Activity [18]: Active
- Activity [19]: Active
- Activity [20]: inactive
- Activity [21]: inactive
- AC50 ([3]; read-out: AC50): 12 µM
- AC50 [4]: 80 µM
- IC50 ([22]; read-out: IC50): 286 µM

- IC50 [1]: 8 µM
- IC50 [2]: 9 µM
Compound: CC1(C)OC(=O)C2(C(=O)O1)[C@@H](c1ccc(-c3ccc(O)cc3)cc1)CC(=O)C[C@H]2c1ccccc1
- Activity [5]: 46%
- Activity [6]: 43%
- Activity [7]: 11%
- Activity [8]: 7%
- Activity [9]: 39%
- Activity [10]: 52%
- Activity [11]: 9%
- Activity [12]: 46%
- Activity [13]: 37%
- Activity [14]: 54%
- Activity [15]: 9%
- Activity [16]: 47%
- Activity [17]: 31.2%
- AC50 [3]: 16 µM
- AC50 [4]: 33 µM
- IC50 [22]: 172 µM

- IC50 [1]: 6 µM
- IC50 [2]: 8 µM
Compound: O=C1C[C@H](c2ccc(-c3ccc(O)cc3)cc2)C2(C(=O)c3ccccc3C2=O)[C@H](c2ccccc2)C1
- Activity [5]: 44%
- Activity [6]: 39%
- Activity [7]: 17%
- Activity [8]: 4%
- Activity [9]: 35%
- Activity [10]: 61%
- Activity [11]: 4%
- Activity [12]: 53%
- Activity [13]: 34%
- Activity [14]: 61%
- Activity [15]: 2%
- Activity [16]: 55%
- Activity [17]: 32.8%
- AC50 ([3]; read-out: AC50): 11 µM
- AC50 ([4]; read-out: AC50): 25 µM
- IC50 ([22]; read-out: IC50): 215 µM

- IC50 [2]: 20 µM
Compound: Oc1ccc(-c2ccc(-c3cc(O)cc(O)c3)cc2)cc1
- AC50 [4]: 75 µM
